# Measured values from different studies.
# Lines come from different studies, so protocols differ.
# Matrix: plasma
Compound,host,route,dose,setting,AUC(0-t)
COc1cc2c(cc1OC)CN(CCc1ccc(NC(=O)c3cc(OC)c(OC)cc3NC(=O)c3cnc4ccccc4c3)cc1)CC2,human,intravenous,2 mg/kg,patients,11.9 µM·h
COCCOc1cnc2ccn([C@H](C)c3nnc4c(F)cc(-c5cnn(C)c5)cn34)c(=O)c2c1,human,oral,25 mg,"multiple doses, once daily, patients",5990 ng·h/mL
OC[C@H]1O[C@@H](c2ccc(Cl)c(Cc3ccc(O[C@H]4CCOC4)cc3)c2)[C@H](O)[C@@H](O)[C@@H]1O,human,oral,10 mg,single dose,1.63 µM·h
C[C@@H](Nc1cc(F)cc(F)c1)c1cc(C(=O)N(C)C)cc2c(=O)cc(N3CCOCC3)oc12,human,oral,30 mg,"single dose, patients",599 ng·h/mL
NS(=O)(=O)c1ccc(NC(=O)Nc2ccc(F)cc2)cc1,human,oral,500 mg,"multiple doses, once daily",62200 ng·h/mL
O=C(O)C[C@H](O)C[C@H](O)/C=C/c1c(C2CC2)nc2ccccc2c1-c1ccc(F)cc1,human,oral,2 mg,"single dose, fed, healthy volunteers, tablet",292 ng·h/mL
CCOc1cc([C@@H](CS(C)(=O)=O)N2C(=O)c3cccc(NC(C)=O)c3C2=O)ccc1OC,human,oral,30 mg,"single dose, healthy volunteers",2190 ng·h/mL
O=C(/C=C/c1cccc(S(=O)(=O)Nc2ccccc2)c1)NO,human,intravenous,2000 mg/m²,patients,85200 ng·h/mL
CC[C@H](C)C(=O)O[C@H]1C[C@H](O)C=C2C=C[C@H](C)[C@H](CC[C@@H](O)C[C@@H](O)CC(=O)O)[C@H]21,human,oral,20 mg,,46.7 ng·h/mL
C#Cc1cccc(Nc2ncnc3cc(OCCOC)c(OCCOC)cc23)c1,human,oral,50 mg,"multiple doses, once daily, patients",24.9 µM·h
CCO[C@H]1CCN(Cc2c(OC)cc(C)c3[nH]ccc23)[C@H](c2ccc(C(=O)O)cc2)C1,human,oral,50 mg,"multiple doses, twice daily, patients",8570 ng·h/mL
C[C@@H](c1ccc2nccn2c1)n1nnc2ncc(-c3cnn(C)c3)nc21,human,oral,200 mg,,3980 ng·h/mL
FC(F)(F)c1ccc(CNc2ccc(Cc3c[nH]c4ncc(Cl)cc34)cn2)cn1,human,oral,800 mg,"multiple doses, patients",22300 ng·h/mL
CCNCCCNC/C=C\CNCCCNCC,human,intravenous,100 mg,"patients, infusion",304 ng·h/mL
CC(C)n1cc(C#N)c2cc(-n3cc(C(=O)O)cn3)ccc21,human,oral,400 mg,"single dose, fasted, healthy volunteers",91500 ng·h/mL
CO[C@@H]1[C@H](OC(=O)N2CC(CCN3CCOCC3)C2)CC[C@]2(CO2)[C@H]1[C@@]1(C)O[C@@H]1CC=C(C)C,human,subcutaneous,1.2 mg,"single dose, healthy volunteers",5.45 ng·h/mL
COc1ccc([C@@H]2CN(C(=O)[C@@H](O)CO)C[C@@]2(C)[C@@H](C)O)cc1OC1CN(c2ccc(C)cn2)C1,human,oral,0.1 mg,"single dose, healthy volunteers",52.7 ng·h/mL
CCCCC1=NC2(CCCC2)C(=O)N1Cc1ccc(-c2ccccc2S(=O)(=O)Nc2noc(C)c2C)c(COCC)c1,human,oral,200 mg,"single dose, fed, healthy volunteers, tablet",50500 ng·h/mL
C[C@@H](Oc1ccc(S(C)(=O)=O)cc1C(=O)N1C[C@@H]2C[C@]2(c2cc(C(F)(F)F)on2)C1)C(F)(F)F,human,oral,25 mg,,12 µM·h
COc1cc2c(Nc3ccc(Br)cc3F)ncnc2cc1OCC1CCN(C)CC1,human,oral,65 mg/m²,"multiple doses, patients",18900 ng·h/mL
CO[C@H]1CC[C@H](N2C(=O)CNc3ncc(-c4ccc(C(C)(C)O)nc4)nc32)CC1,human,oral,7.5 mg,"multiple doses, patients",299 ng·h/mL
Oc1cc(O)c2c(c1)O[C@@H](c1ccc(O)c(O)c1)[C@@H](O)C2,human,oral,100 mg,single dose,14.2 ng·h/mL
Nc1cc(C(F)(F)F)c(-c2cc(N3CCOCC3)nc(N3CCOCC3)n2)cn1,human,oral,50 mg/day,patients,3830 ng·h/mL
Cc1nc(NC(=O)N2CCC[C@H]2C(N)=O)sc1-c1ccnc(C(C)(C)C(F)(F)F)c1,human,oral,350 mg,patients,27600 ng·h/mL
CC(C)(O)c1ccccc1-c1ccc2[nH]c(/C=C/c3ccc(C(F)(F)F)cc3)nc2c1,male human,oral,5 mg,"single dose, fasted",350 ng·h/mL
C[C@@H](Oc1ccc(S(C)(=O)=O)cc1C(=O)N1C[C@@H]2C[C@]2(c2cc(C(F)(F)F)on2)C1)C(F)(F)F,human,oral,25 mg,"fasted, tablet",8.7 µM·h
C[C@@]1(c2cc(NC(=O)c3ccc(C#N)cn3)ccc2F)C=CSC(N)=N1,human,oral,30 mg,single dose,2510 ng·h/mL
COc1cc(N2CCC(N3CCN(C)CC3)CC2)ccc1Nc1ncnc(Nc2ccccc2S(=O)(=O)C(C)C)n1,human,oral,200 mg,"multiple doses, patients",9170 ng·h/mL
